# Experimental data collected from several papers.
# Compare with care: the assays were run in different laboratories.
# FABP4: Fatty acid-binding protein, adipocyte (FABP4, Homo sapiens, UniProt P15090)
# ACHE: Acetylcholinesterase (ACHE, Homo sapiens, UniProt P22303)
# Sialidase-2: Sialidase-2 (Homo sapiens, UniProt Q9Y3R4)
Structure (SMILES),target,assay,system,conditions,quantity,result
O=C(O)C(F)(F)C(F)(F)C(F)(F)C(F)(F)C(F)(F)C(F)(F)C(F)(F)F,FABP4,"ligand displacement, fluorescence",,,Ki,1.82 µM
Cc1ccccc1C=Nc1ccc(SCc2cc(=O)c(O)co2)cc1,ACHE,"enzyme activity, inhibitor, Ellman",,,IC50,5.3 µM
CC(=O)c1c(C)c2cnc(Nc3ccc(C4CCN(CCS(C)(=O)=O)CC4)cn3)nc2n(C2CCCC2)c1=O,"Cytochrome P450 2C8 (CYP2C8, Homo sapiens, UniProt P10632)","enzyme activity, inhibitor","human, liver microsomes",,IC50,> 10 µM
O=c1cc(CSc2ccc(N=Cc3ccc(Br)cc3)cc2)occ1O,ACHE,"enzyme activity, inhibitor",,,Ki,0.907 µM
O=C(O)C(F)(F)C(F)(F)C(F)(F)C(F)(F)C(F)(F)C(F)(F)C(F)(F)C(F)(F)C(F)(F)F,FABP4,"ligand displacement, fluorescence",,,Ki,1.35 µM
Cn1c(=O)n(CCCCN2CCC3(CC2)OCc2ccccc23)c2ccccc21,"Transporter (Slc6a2, Rattus norvegicus, UniProt Q63380)","ligand displacement, radioligand",,cell membranes,Ki,0.232 µM
CCCCOP(=O)(O)C(C)=O,"1-deoxy-D-xylulose-5-phosphate synthase (dxs, Escherichia coli, UniProt P77488)","enzyme activity, inhibitor",,,Ki,3 µM
Cc1c(-c2cccnc2)c2ccccc2n1CCCCC(=O)O,FABP4,"ligand displacement, fluorescence",,,Kd,3.26 µM
CC1=C(CO)C(=O)O[C@@H]([C@@H](C)[C@H]2CC[C@H]3[C@@H]4C[C@H]5O[C@]56[C@@H](O)C=CC(=O)[C@]6(C)[C@H]4CC[C@]23C)C1,"Importin subunit beta-1 (KPNB1, Homo sapiens, UniProt Q14974, C158A)","binding, MST",,,Kd,90.4 µM
CC(C)(C)CN[C@H]1[C@H]([C@H](O)[C@H](O)CO)OC(C(=O)O)=C[C@@H]1O,Sialidase-2,"enzyme activity, inhibitor",,,IC50,120 µM
CC(C)c1cc2c(c(O)c1O)[C@@]1(C(=O)O)CCCC(C)(C)[C@@H]1CC2,ACHE,"enzyme activity, inhibitor",,,Ki,0.00058 µM
Cc1cn([C@H]2[C@H]([C@H](O)[C@H](O)CO)OC(C(=O)O)=C[C@@H]2O)nn1,Sialidase-2,"enzyme activity, inhibitor",,,IC50,80 µM
CC(C)c1cc2c(c(O)c1O)[C@@]13CCCC(C)(C)[C@@H]1[C@H](OC3=O)[C@H]2O,ACHE,"enzyme activity, inhibitor",,,Ki,0.00023 µM
